Values after ≈ are worked out from the molar mass of the structure shown.
Columns and labels:
Format in all cases: functional
Staphylococcus aureus = test: Antibacterial activity against Staphylococcus aureus ATCC 13709 after 24 hrs at 37 degC by CLSI protocol based microdilution method; details: ATCC 13709, 24 h
In short: (§1)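 Macrolide-susceptible strains, broth microdilution MIC per CLSI. Media: Mueller–Hinton broth (MHB) for S. aureus and M. catarrhalis, MHB plus 5% horse serum for streptococci, Haemophilus test medium for H. influenzae. Compounds dissolved in DMF (5 mg/mL stock) and serially twofold diluted in medium over 64 to 0.125 µg/mL. MIC read after 24 h incubation at 37 °C.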

Haemophilus influenzae = test: Antibacterial activity against Haemophilus influenzae ATCC 49247 after 24 hrs at 37 degC by CLSI protocol based microdilution method; details: ATCC 49247, 24 h; in short: as §1
Streptococcus pneumoniae = test: Antibacterial activity against Streptococcus pneumoniae ATCC […] after 24 hrs at 37 degC by CLSI protocol based microdilution method; in short: as §1
Moraxella catarrhalis = test: Antibacterial activity against Moraxella catarrhalis ATCC 23246 after 24 hrs at 37 degC by CLSI protocol based microdilution method; details: ATCC 23246, 24 h; in short: as §1
Streptococcus pyogenes = test: Antibacterial activity against Streptococcus pyogenes ATCC 700294 after 24 hrs at 37 degC by CLSI protocol based microdilution method; details: ATCC 700294, 24 h; in short: as §1

`CC[C@H]1OC(=O)[C@H](C)[C@@H](O[C@H]2C[C@@](C)(OC)[C@@H](O)[C@H](C)O2)[C@H](C)[C@@H](O[C@@H]2O[C@H](C)C[C@H](N(C)C)[C@H]2O)[C@](C)(OC)C[C@@H](C)C(=O)[C@H](C)[C@@H](O)[C@]1(C)O` [CLARITHROMYCIN] was tested. Which MIC (Staphylococcus aureus) did it give?
The MIC was 0.25 µg/mL (≈ 0.334 µM).

And the MIC (Haemophilus influenzae)?
Its MIC is 8 µg/mL (≈ 10.7 µM).

And the MIC (Streptococcus pneumoniae)?
Its MIC is under 0.125 µg/mL.

And the MIC (Moraxella catarrhalis)?
The MIC was under 0.125 µg/mL.

What about the MIC (Streptococcus pyogenes) of the same compound?
The MIC was under 0.125 µg/mL.
